# Tests used:
# Rattus norvegicus [1] = assay: Biodistribution of [18F]AFA in rat frontal cortex at 10 min postinjection in vivo; type: ADME, organism-based
# Procedure, shortened: (§1)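 Male Sprague-Dawley rats, three per time point, received the F-18 radioligand in saline (~20 µCi per rat at injection) by tail vein. Under CO2 anesthesia they were decapitated at 10, 30, 60, 90 or 120 min. Blood and dissected brain regions were weighed and gamma counted. Activity was decay-corrected, and injected dose was corrected for tail residual activity. Uptake was expressed as %ID/g versus injectate standards, mean ± SD.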
# Rattus norvegicus [2] = assay: Biodistribution of [18F]AFA in rat striatum 60 min postinjection in vivo; type: ADME, organism-based; conditions: 1 h; procedure, shortened: as §1
# Rattus norvegicus [3] = assay: Biodistribution of [18F]AFA in rat frontal cortex at 120 min postinjection in vivo; type: ADME, organism-based; conditions: 2 h; procedure, shortened: as §1
# Rattus norvegicus [4] = assay: Biodistribution of [18F]AFA in rat frontal cortex at 30 min postinjection in vivo; type: ADME, organism-based; conditions: 0.5 h; procedure, shortened: as §1
# Rattus norvegicus [5] = assay: Biodistribution of [18F]AFA in rat thalamus at 60 min postinjection in vivo; type: ADME, organism-based; conditions: 1 h
# Procedure, shortened: (§2)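 Male Sprague-Dawley rats, three per group, received ~20 µCi of the F-18 radioligand in saline by tail-vein injection. Rats were anesthetized with CO2 and decapitated at 10, 30, 60, 90 or 120 min. Blood and brain regions were weighed and gamma-counted. %ID/g was decay- and tail-residual-corrected against F-18 standards made from the injectate and reported as mean ± SD.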
# Rattus norvegicus [6] = assay: Biodistribution of [18F]AFA in rat striatum at 120 min postinjection in vivo; type: ADME, organism-based; conditions: 2 h; procedure, shortened: as §1
# Rattus norvegicus [7] = species on record: Rattus norvegicus; assay: Specific binding of [18F]AFA in striatum of rat pretreated with compound 7c; n=3; type: functional
# Rattus norvegicus [8] = assay: Biodistribution of [18F]AFA in rat frontal cortex at 60 min postinjection in vivo; type: ADME, organism-based; conditions: 1 h; procedure, shortened: as §1
# Rattus norvegicus [9] = assay: Biodistribution of [18F]AFA in rat hypothalamus at 10 min postinjection in vivo; type: ADME, organism-based; procedure, shortened: as §1
# Rattus norvegicus [10] = assay: Biodistribution of [18F]AFA in rat blood at 120 min postinjection in vivo; type: ADME, organism-based; conditions: 2 h; procedure, shortened: as §1
# Rattus norvegicus [11] = assay: Biodistribution of [18F]AFA in rat cerebellum at 60 min postinjection in vivo; type: ADME, organism-based; conditions: 1 h; procedure, shortened: as §1
# Rattus norvegicus [12] = assay: Biodistribution of [18F]AFA in rat cerebellum at 10 min postinjection in vivo; type: ADME, organism-based; procedure, shortened: as §1
# Rattus norvegicus [13] = assay: Biodistribution of [18F]AFA in rat hippocampus at 30 min postinjection in vivo; type: ADME, organism-based; conditions: 0.5 h; procedure, shortened: as §1
# Rattus norvegicus [14] = assay: Biodistribution of [18F]AFA in rat hippocampus at 10 min postinjection in vivo; type: ADME, organism-based; procedure, shortened: as §1
# Rattus norvegicus [15] = species on record: Rattus norvegicus; assay: Specific binding of [18F]AFA in thalamus of rat pretreated with compound 7c; n=3; type: functional
# Rattus norvegicus [16] = assay: Biodistribution of [18F]AFA in rat thalamus at 10 min postinjection in vivo; type: ADME, organism-based; procedure, shortened: as §2
# Rattus norvegicus [17] = assay: Biodistribution of [18F]AFA in rat blood at 60 min postinjection in vivo; type: ADME, organism-based; conditions: 1 h; procedure, shortened: as §1
# Rattus norvegicus [18] = assay: Biodistribution of [18F]AFA in rat hypothalamus at 90 min postinjection in vivo; type: ADME, organism-based; conditions: 1.5 h; procedure, shortened: as §1
# Rattus norvegicus [19] = assay: Biodistribution of [18F]AFA in rat cerebellum at 30 min postinjection in vivo; type: ADME, organism-based; conditions: 0.5 h; procedure, shortened: as §1
# Rattus norvegicus [20] = assay: Biodistribution of [18F]-AFA in rat thalamus at 120 min postinjection in vivo; type: ADME, organism-based; conditions: 2 h; procedure, shortened: as §1
# Rattus norvegicus [21] = assay: Biodistribution of [18F]AFA in rat striatum at 90 min postinjection in vivo; type: ADME, organism-based; conditions: 1.5 h; procedure, shortened: as §2
# Rattus norvegicus [22] = species on record: Rattus norvegicus; assay: Specific binding of [18F]AFA in frontal cortex of rat pretreated with compound 7c; n=3; type: functional
# Rattus norvegicus [23] = assay: Biodistribution of [18F]AFA in rat cerebellum at 90 min postinjection in vivo; type: ADME, organism-based; conditions: 1.5 h; procedure, shortened: as §1
# Rattus norvegicus [24] = assay: Biodistribution of [18F]AFA in rat striatum at 30 min postinjection in vivo; type: ADME, organism-based; conditions: 0.5 h; procedure, shortened: as §1
# Rattus norvegicus [25] = assay: Biodistribution of [18F]AFA in rat blood at 10 min postinjection in vivo; type: ADME, organism-based; procedure, shortened: as §1
# Rattus norvegicus [26] = assay: Biodistribution of [18F]AFA in rat blood at 90 min postinjection in vivo; type: ADME, organism-based; conditions: 1.5 h; procedure, shortened: as §1
# Rattus norvegicus [27] = assay: Biodistribution of [18F]AFA in rat hippocampus at 90 min postinjection in vivo; type: ADME, organism-based; conditions: 1.5 h; procedure, shortened: as §1
# Rattus norvegicus [28] = assay: Biodistribution of [18F]AFA in rat striatum at 10 min postinjection in vivo; type: ADME, organism-based; procedure, shortened: as §1
# Rattus norvegicus [29] = assay: Biodistribution of [18F]AFA in rat thalamus at 30 min postinjection in vivo; type: ADME, organism-based; conditions: 0.5 h; procedure, shortened: as §2
# Rattus norvegicus [30] = species on record: Rattus norvegicus; assay: Specific binding of [18F]AFA in hypothalamus of rat pretreated with compound 7c; n=3; type: functional
# Rattus norvegicus [31] = assay: Biodistribution of [18F]AFA in rat frontal cortex at 90 min postinjection in vivo; type: ADME, organism-based; conditions: 1.5 h; procedure, shortened: as §1
# Rattus norvegicus [32] = assay: Biodistribution of [18F]AFA in rat cerebellum at 120 min postinjection in vivo; type: ADME, organism-based; conditions: 2 h; procedure, shortened: as §1
# Rattus norvegicus [33] = species on record: Rattus norvegicus; assay: Specific binding of [18F]AFA in hippocampus of rat pretreated with compound 7c; n=3; type: functional
# Rattus norvegicus [34] = assay: Biodistribution of [18F]AFA in rat hippocampus at 60 min postinjection in vivo; type: ADME, organism-based; conditions: 1 h; procedure, shortened: as §1
# Rattus norvegicus [35] = assay: Biodistribution of [18F]AFA in rat hippocampus at 120 min postinjection in vivo; type: ADME, organism-based; conditions: 2 h; procedure, shortened: as §1
# Rattus norvegicus [36] = assay: Biodistribution of [18F]AFA in rat hypothalamus at 120 min postinjection in vivo; type: ADME, organism-based; conditions: 2 h; procedure, shortened: as §1
# Rattus norvegicus [37] = assay: Biodistribution of [18F]-AFA in rat hypothalamus at 60 min postinjection in vivo; type: ADME, organism-based; conditions: 1 h; procedure, shortened: as §1
# Rattus norvegicus [38] = assay: Biodistribution of [18F]AFA in rat blood at 30 min postinjection in vivo; type: ADME, organism-based; conditions: 0.5 h; procedure, shortened: as §1
# Rattus norvegicus [39] = assay: Biodistribution of [18F]AFA in rat thalamus at 90 min postinjection in vivo; type: ADME, organism-based; conditions: 1.5 h; procedure, shortened: as §2
# Rattus norvegicus [40] = assay: Biodistribution of [18F]AFA in rat hypothalamus at 30 min postinjection in vivo; type: ADME, organism-based; conditions: 0.5 h; procedure, shortened: as §1
compound,measurement,setting,value
CN(C)Cc1ccccc1Sc1ccc([18F])cc1N,Biodistribution,Rattus norvegicus [1],0.81 %ID/g
same,Biodistribution,Rattus norvegicus [2],0.26 %ID/g
same,Biodistribution,Rattus norvegicus [3],0.11 %ID/g
same,Biodistribution,Rattus norvegicus [4],0.65 %ID/g
same,Biodistribution,Rattus norvegicus [5],0.34 %ID/g
same,Biodistribution,Rattus norvegicus [6],0.11 %ID/g
same,Specific binding,Rattus norvegicus [7],0.37 %ID/g
same,Biodistribution,Rattus norvegicus [8],0.28 %ID/g
same,Biodistribution,Rattus norvegicus [9],0.73 %ID/g
same,Biodistribution,Rattus norvegicus [10],0.07 %ID/g
same,Biodistribution,Rattus norvegicus [11],0.07 %ID/g
same,Biodistribution,Rattus norvegicus [12],0.38 %ID/g
same,Biodistribution,Rattus norvegicus [13],0.48 %ID/g
same,Biodistribution,Rattus norvegicus [14],0.54 %ID/g
same,Specific binding,Rattus norvegicus [15],0.81 %ID/g
same,Biodistribution,Rattus norvegicus [16],0.72 %ID/g
same,Biodistribution,Rattus norvegicus [17],0.08 %ID/g
same,Biodistribution,Rattus norvegicus [18],0.3 %ID/g
same,Biodistribution,Rattus norvegicus [19],0.2 %ID/g
same,Biodistribution,Rattus norvegicus [20],0.16 %ID/g
same,Biodistribution,Rattus norvegicus [21],0.19 %ID/g
same,Specific binding,Rattus norvegicus [22],0.53 %ID/g
same,Biodistribution,Rattus norvegicus [23],0.04 %ID/g
same,Biodistribution,Rattus norvegicus [24],0.58 %ID/g
same,Biodistribution,Rattus norvegicus [25],0.27 %ID/g
same,Biodistribution,Rattus norvegicus [26],0.08 %ID/g
same,Biodistribution,Rattus norvegicus [27],0.18 %ID/g
same,Biodistribution,Rattus norvegicus [28],0.65 %ID/g
same,Biodistribution,Rattus norvegicus [29],0.69 %ID/g
same,Specific binding,Rattus norvegicus [30],0.62 %ID/g
same,Biodistribution,Rattus norvegicus [31],0.2 %ID/g
same,Biodistribution,Rattus norvegicus [32],0.04 %ID/g
same,Specific binding,Rattus norvegicus [33],0.55 %ID/g
same,Biodistribution,Rattus norvegicus [34],0.23 %ID/g
same,Biodistribution,Rattus norvegicus [35],0.1 %ID/g
same,Biodistribution,Rattus norvegicus [36],0.17 %ID/g
same,Biodistribution,Rattus norvegicus [37],0.38 %ID/g
same,Biodistribution,Rattus norvegicus [38],0.16 %ID/g
same,Biodistribution,Rattus norvegicus [39],0.23 %ID/g
same,Biodistribution,Rattus norvegicus [40],0.66 %ID/g
